Measured values from paper PMC4076841 (Biomaterials, 2014).

Key:
[1] = Toxicity and pathology studies; assay type: in vivo, mice
Outline: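 Female athymic nude mice (5–6 wk, 18–22 g) were dosed IV weekly during therapeutic treatment. Mice for histology received four doses of 1 mg/kg each. Serum AST, ALT and BUN were measured, with BUN taken 7 days after the last dose. Heart, liver, spleen, lung and kidney were formalin-fixed, H&E-stained and imaged by light microscopy. Data are mean ± SEM, compared by one-way ANOVA.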

[2] = Biodistribution of Pt in A375M tumor-bearing mice; assay type: in vivo; conditions: 1 mg/kg Pt IV, 24 h post injection
[3] = cited from earlier work
[4] = cited from earlier work; remark: listed apart in the source

Row | SMILES | nephrotoxicity (kidney H&E histology) ([1]; four doses, 1 mg/kg each) | BUN versus control group ([1]; measured 7 days after the last treatment) | ALT ([1]; serum, after treatment) | AST ([1]; serum, after treatment) | accumulation in tumors, injected dose (ID) per gram [2] [% ID/g] | solubility in water and organic solvents [3] | anti-tumor efficacy [4]
1 | [NH2][Pt]([NH2])([Cl])[Cl] [CDDP, cisplatin] | glomeruloscelorsis, tubular cell atrophy, and cystic dilatation of renal tubes | no significant difference | fell within the normal range | fell within the normal range | 1.2 | – | –
2 | [NH2][Pt]([NH2])([I])[I] [CDDP-I, iodinated cisplatin] | – | – | – | – | – | insolubility | ineffective
